Measurements reported in ChEMBL document CHEMBL1149584, “Synthesis and structure-activity relationships of new antiproliferative and proapoptotic retinoid-related biphenyl-4-yl-acrylic acids” (Bioorg Med Chem, 2007).
Activity calls are given as the source filed them. No cut-off for these calls is given here.

Tests used:
IGROV-1 [1] = assay: Antiproliferative activity against human IGROV1 cells after 72 hrs; assay type: functional, cell-based; conditions: IGROV-1, 72 h
Summary of the method: (§1)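 Ovarian carcinoma cells in log-phase growth were seeded in duplicate. Drug was added 24 h after seeding and exposure lasted 72 h. Cells were harvested and counted with a cell counter. IC₅₀ is the concentration giving a 50% drop in cell number versus untreated control.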

NB-4 = assay: Antiproliferative activity against human NB4 cells after 72 hrs; assay type: functional, cell-based; conditions: NB-4, 72 h
Summary of the method: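 Leukemia cells were exposed to drug for 24 h, and growth inhibition was assessed at 72 h by cell counting. IC₅₀ is the concentration giving a 50% drop in cell number versus untreated control.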

[2] = Antiproliferative activity against human cisplatin-resistant IGROV1/Pt1 cells with p53 mutation after 72 hrs; assay type: functional, cell-based, IGROV-1; summary of the method: as §1
IGROV-1 [3] = assay: Induction of DNA damage in IGROV1 cells assessed as RPA2 protein phosphorylation after 6 hrs; assay type: functional, cell-based; conditions: Homo sapiens
IGROV-1 [4] = assay: Induction of DNA damage in IGROV1 cells assessed as p53 protein phosphorylation after 6 hrs; assay type: functional, cell-based; conditions: Homo sapiens
IGROV-1 [5] = assay: Induction of apoptosis in IGROV1 cells after 72 hrs by TUNEL assay; assay type: functional, Homo sapiens; parameters: concentration or dose not given beside the values
Summary of the method: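 Cells exposed to drug for 72 h, fixed in 4% paraformaldehyde for 60 min at room temperature, then washed and resuspended in ice-cold PBS. Apoptosis detected by TUNEL and analyzed by flow cytometry.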

IGROV-1 [6] = assay: Cell cycle arrest in IGROV1 cells assessed as accumulation at G1/S phase by FAC scan flow cytometry; assay type: functional, cell-based; conditions: Homo sapiens
Summary of the method: (§2)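 Cells treated at the IC₈₀ concentration. Cell cycle distribution of propidium iodide-stained cells measured by FACScan flow cytometry at 24, 48 and 72 h of treatment. One experiment representative of three.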

IGROV-1 [7] = assay: Cell cycle arrest in IGROV1 cells assessed as accumulation at subG1 phase by FAC scan flow cytometry; assay type: functional, cell-based; conditions: Homo sapiens, TDE = time-dependent effect; summary of the method: as §2
[8] = biological target: T1, MAP kinase p38 (Homo sapiens) (UniProt O15264+Q15759+Q16539+P53778); assay: Activation of p38 kinase in IGROV1 cells assessed as phosphorylation after 18 hrs; assay type: cell-based; conditions: IGROV-1
Summary of the method: (§3)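 Cells treated for 18 h at each compound's IC₈₀ concentration. Lysates analyzed by Western blot with phospho-specific antibodies to detect activated JNK and p38.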

[9] = biological target: c-Jun N-terminal kinase, JNK (Homo sapiens) (UniProt P45983+P53779+P45984); assay: Activation of JNK in IGROV1 cells assessed as phosphorylation after 18 hrs; assay type: cell-based; conditions: IGROV-1; summary of the method: as §3
IGROV-1 [10] = assay: Induction of DNA damage in IGROV1 cells assessed as H2AX histone phosphorylation after 6 hrs; assay type: functional, cell-based; conditions: Homo sapiens
[11] = biological target: T1, MAP kinase p38 (Homo sapiens); assay: Activation of p38 kinase in IGROV1/Pt1 cells with p53 mutation assessed as phosphorylation after 18 hrs; assay type: cell-based; conditions: IGROV-1; summary of the method: as §3
[12] = Homo sapiens, IGROV-1/Pt1, 72 h

## COc1ccc(-c2ccc(/C=C(\Br)C(=O)O)cc2)cc1C12CC3CC(CC(C3)C1)C2
IGROV-1 [1]
  IC50: > 20000 nM
NB-4
  IC50: 17900 nM
[2]; [12]
  IC50: > 20000 nM

## O=C(O)/C=C/c1ccc(-c2cc(CO)c(O)c(C34CC5CC(CC(C5)C3)C4)c2)cc1
IGROV-1 [1]
  IC50: 760 nM
IGROV-1 [3]
  Activity: Active
NB-4
  IC50: 190 nM
IGROV-1 [4]
  Activity: Active
IGROV-1 [5]
  Activity: 45%
[2]
  IC50: 1040 nM

## COc1c(O)cc(-c2ccc(/C=C/C(=O)O)cc2)cc1C12CC3CC(CC(C3)C1)C2
IGROV-1 [1]
  IC50: 570 nM
IGROV-1 [6]
  Activity: Active
IGROV-1 [3]
  Activity: Active
NB-4
  IC50: 550 nM
IGROV-1 [4]
  Activity: Active
IGROV-1 [5]
  Activity: 20%
[2]; [12]
  IC50: 970 nM
IGROV-1 [7]
  Activity: tde

## O=C(O)/C(Br)=C\c1ccc(-c2cc3c(c(C45CC6CC(CC(C6)C4)C5)c2)OCO3)cc1
IGROV-1 [1]
  IC50: 36600 nM
NB-4
  IC50: 72300 nM
[2]; [12]
  IC50: 34100 nM

## O=C(O)C#Cc1ccc(-c2cc3c(c(C45CC6CC(CC(C6)C4)C5)c2)OCO3)cc1
IGROV-1 [1]
  IC50: 3600 nM
NB-4
  IC50: 2000 nM
[2]; [12]
  IC50: 4800 nM

## O=C(O)/C=C/c1ccc(-c2cccc(C34CC5CC(CC(C5)C3)C4)c2)cc1
IGROV-1 [1]
  IC50: 18800 nM
[2]; [12]
  IC50: 21900 nM

## O=C(O)/C=C/c1ccc(-c2cc3c(c(C45CC6CC(CC(C6)C4)C5)c2)OCO3)cc1
IGROV-1 [1]
  IC50: 390 nM
IGROV-1 [6]
  Activity: Active
IGROV-1 [3]
  Activity: Active
NB-4
  IC50: 260 nM
[8]
  Activity: Active
[9]
  Activity: Active
IGROV-1 [4]
  Activity: Active
IGROV-1 [5]
  Activity: 50%
[2]; [12]
  IC50: 460 nM
IGROV-1 [7]
  Activity: tde

## COc1ccc(-c2ccc(/C=C/C(=O)O)cc2)cc1C12CC3CC(CC(C3)C1)C2
IGROV-1 [1]
  IC50: 1190 nM
IGROV-1 [6]
  Activity: Active
IGROV-1 [3]
  Activity: Active
NB-4
  IC50: 1100 nM
IGROV-1 [10]
  Activity: Active
IGROV-1 [4]
  Activity: Active
IGROV-1 [5]
  Activity: 47%
[2]; [12]
  IC50: 1430 nM
IGROV-1 [7]
  Activity: tde

## O=Cc1cc(-c2ccc(/C=C/C(=O)O)cc2)cc(C23CC4CC(CC(C4)C2)C3)c1O
IGROV-1 [1]
  IC50: 1640 nM
NB-4
  IC50: 1610 nM
[2]; [12]
  IC50: 2720 nM

## CC(=O)NCc1cc(-c2ccc(/C=C/C(=O)O)cc2)cc(C23CC4CC(CC(C4)C2)C3)c1O
IGROV-1 [1]
  IC50: 1240 nM
NB-4
  IC50: 990 nM
[2]; [12]
  IC50: 2890 nM

## COc1cc(-c2ccc(/C=C/C(=O)O)cc2)cc(C23CC4CC(CC(C4)C2)C3)c1O
IGROV-1 [1]
  IC50: 520 nM
NB-4
  IC50: 270 nM

## COc1ccc(-c2ccc(C#CC(=O)O)cc2)cc1C12CC3CC(CC(C3)C1)C2
IGROV-1 [1]
  IC50: 1700 nM
[2]; [12]
  IC50: 4800 nM

## Cl.NCc1cc(-c2ccc(/C=C/C(=O)O)cc2)cc(C23CC4CC(CC(C4)C2)C3)c1O
IGROV-1 [1]
  IC50: 450 nM
IGROV-1 [6]
  Activity: Active
IGROV-1 [3]
  Activity: Active
NB-4
  IC50: 180 nM
IGROV-1 [4]
  Activity: Active
IGROV-1 [5]
  Activity: 55%
[2]; [12]
  IC50: 390 nM
IGROV-1 [7]
  Activity: tde

## O=C(O)/C=C/c1ccc(-c2ccc(O)c(C34CC5CC(CC(C5)C3)C4)c2)cc1 [ADAROTENE]
IGROV-1 [3]
  Activity: Active
[11]
  Activity: Active
IGROV-1 [4]
  Activity: Active
IGROV-1 [5]
  Activity: 51%
[2]; [12]
  IC50: 400 nM

## COc1cc(-c2ccc(/C=C/C(=O)O)cc2)cc(C23CC4CC(CC(C4)C2)C3)c1OC
IGROV-1 [1]
  IC50: 710 nM
NB-4
  IC50: 1890 nM
[2]; [12]
  IC50: 2400 nM

## COc1ccc(-c2ccc(/C=C(/Br)C(=O)O)cc2)cc1C12CC3CC(CC(C3)C1)C2
IGROV-1 [1]
  IC50: 30600 nM
NB-4
  IC50: 41000 nM
[2]; [12]
  IC50: > 10000 nM

## O=C(O)/C=C/c1ccc(-c2cc3c(c(C45CC6CC(CC(C6)C4)C5)c2)OCCO3)cc1
IGROV-1 [1]
  IC50: 230 nM
IGROV-1 [6]
  Activity: Active
IGROV-1 [3]
  Activity: Active
NB-4
  IC50: 110 nM
IGROV-1 [4]
  Activity: Active
IGROV-1 [5]
  Activity: 30%
[2]; [12]
  IC50: 480 nM
IGROV-1 [7]
  Activity: tde
